Test results: ChEMBL document CHEMBL3769331, “Discovery of a new selective inhibitor of A Disintegrin And Metalloprotease 10 (ADAM-10) able to reduce the shedding of NKG2D ligands in Hodgkin's lymphoma cell models” (Eur J Med Chem, 2016)

What was measured:
[1] = target: Matrix metalloproteinase-14 (Homo sapiens, UniProt P50281); assay: Inhibition of recombinant human MMP-14 using Mca-Lys-Pro-Leu-Gly-Leu-Dap(Dnp)-Ala-Arg-NH2 as substrate after 3 hrs by fluorometric assay
How it was run: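 MMP-14 catalytic domain, final 1.0 nM, preincubated with inhibitor for 3 h at 25 °C in Tris 50 mM pH 7.5, NaCl 150 mM, CaCl2 10 mM, Brij-35 0.05%, DMSO 1%. Substrate final 2 µM. Fluorescence (ex 325/em 400 nm) read every 15 s for 20 min. Duplicates; IC50 from the vi/vo equation.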

[2] = target: T1, Disintegrin and metalloproteinase domain-containing protein 10 (Homo sapiens, UniProt O14672); assay: Inhibition of recombinant human ADAM-10 using Mca-Lys-Pro-Leu-Gly-Leu-Dap(Dnp)-Ala-Arg-NH2 as substrate after 1 hr by fluorometric assay
T1 sequence (O14672 whole entry): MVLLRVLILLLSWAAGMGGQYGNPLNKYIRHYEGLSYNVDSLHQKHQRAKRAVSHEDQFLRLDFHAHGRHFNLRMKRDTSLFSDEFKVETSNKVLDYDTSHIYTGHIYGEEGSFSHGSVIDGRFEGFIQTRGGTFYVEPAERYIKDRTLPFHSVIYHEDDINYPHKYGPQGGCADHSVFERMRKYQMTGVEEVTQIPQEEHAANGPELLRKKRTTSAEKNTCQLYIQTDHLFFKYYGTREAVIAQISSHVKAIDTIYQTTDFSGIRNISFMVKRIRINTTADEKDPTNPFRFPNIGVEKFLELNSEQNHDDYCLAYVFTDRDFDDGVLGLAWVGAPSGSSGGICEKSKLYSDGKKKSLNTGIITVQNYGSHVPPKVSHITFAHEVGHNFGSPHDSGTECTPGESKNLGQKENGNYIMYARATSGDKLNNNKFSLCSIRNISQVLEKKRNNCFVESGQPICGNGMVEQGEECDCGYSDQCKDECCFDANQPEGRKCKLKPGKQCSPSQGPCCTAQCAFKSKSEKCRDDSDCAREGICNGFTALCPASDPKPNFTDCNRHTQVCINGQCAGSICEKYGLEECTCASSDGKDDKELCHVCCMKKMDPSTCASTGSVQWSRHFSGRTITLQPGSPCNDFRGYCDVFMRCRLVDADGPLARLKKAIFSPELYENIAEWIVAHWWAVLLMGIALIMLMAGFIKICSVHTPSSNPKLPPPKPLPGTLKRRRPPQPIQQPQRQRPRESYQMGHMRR
How it was run: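 Recombinant human ADAM-10, final 20 nM, preincubated with inhibitor for 1 h at 37 °C in Tris 25 mM pH 9, ZnCl2 25 µM, Brij-35 0.005%. Substrate final 10 µM. Fluorescence (ex 325/em 400 nm) read every 15 s for 20 min. Duplicates; IC50 from vi/vo = 1/(1+[I]/IC50).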

[3] = target: T2, Disintegrin and metalloproteinase domain-containing protein 17 (Homo sapiens, UniProt P78536); assay: Inhibition of recombinant human ADAM-17 using Mca-Lys-Pro-Leu-Gly-Leu-Dap(Dnp)-Ala-Arg-NH2 as substrate after 30 mins by fluorometric assay
T2 sequence (P78536 whole entry, the tested form may be a part): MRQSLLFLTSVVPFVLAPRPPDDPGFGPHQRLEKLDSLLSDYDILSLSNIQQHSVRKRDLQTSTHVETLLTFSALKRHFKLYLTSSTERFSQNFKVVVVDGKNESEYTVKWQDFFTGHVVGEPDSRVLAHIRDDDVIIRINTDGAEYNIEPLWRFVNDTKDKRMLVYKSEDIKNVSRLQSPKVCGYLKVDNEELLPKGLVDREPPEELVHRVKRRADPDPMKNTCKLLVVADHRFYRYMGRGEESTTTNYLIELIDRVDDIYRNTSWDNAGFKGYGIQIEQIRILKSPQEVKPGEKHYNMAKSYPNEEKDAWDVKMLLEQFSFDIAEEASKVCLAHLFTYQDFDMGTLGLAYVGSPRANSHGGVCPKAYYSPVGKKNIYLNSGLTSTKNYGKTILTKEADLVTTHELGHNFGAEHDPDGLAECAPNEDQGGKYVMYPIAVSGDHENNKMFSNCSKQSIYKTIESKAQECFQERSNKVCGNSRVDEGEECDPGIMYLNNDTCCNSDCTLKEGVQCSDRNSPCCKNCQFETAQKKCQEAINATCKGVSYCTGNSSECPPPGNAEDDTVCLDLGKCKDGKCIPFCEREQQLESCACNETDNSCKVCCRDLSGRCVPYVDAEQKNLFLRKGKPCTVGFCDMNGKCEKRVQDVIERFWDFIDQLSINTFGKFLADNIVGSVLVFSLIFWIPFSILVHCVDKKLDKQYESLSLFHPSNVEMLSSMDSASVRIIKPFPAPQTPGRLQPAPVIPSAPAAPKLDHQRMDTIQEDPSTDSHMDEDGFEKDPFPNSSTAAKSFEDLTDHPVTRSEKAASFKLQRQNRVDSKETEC
How it was run: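 Recombinant human ADAM-17, final 5 nM, preincubated with inhibitor for 30 min at 37 °C in Tris 25 mM pH 9, ZnCl2 25 µM, Brij-35 0.005%. Substrate final 2 µM. Fluorescence (ex 325/em 400 nm) read every 15 s for 20 min. Duplicates; IC50 from vi/vo = 1/(1+[I]/IC50).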

[4] = target: Matrix metalloproteinase-9 (Homo sapiens, UniProt P14780); assay: Inhibition of recombinant human MMP-9 using Mca-Lys-Pro-Leu-Gly-Leu-Dap(Dnp)-Ala-Arg-NH2 as substrate after 3 hrs by fluorometric assay
Matrix metalloproteinase-9, sequence (P14780 whole entry): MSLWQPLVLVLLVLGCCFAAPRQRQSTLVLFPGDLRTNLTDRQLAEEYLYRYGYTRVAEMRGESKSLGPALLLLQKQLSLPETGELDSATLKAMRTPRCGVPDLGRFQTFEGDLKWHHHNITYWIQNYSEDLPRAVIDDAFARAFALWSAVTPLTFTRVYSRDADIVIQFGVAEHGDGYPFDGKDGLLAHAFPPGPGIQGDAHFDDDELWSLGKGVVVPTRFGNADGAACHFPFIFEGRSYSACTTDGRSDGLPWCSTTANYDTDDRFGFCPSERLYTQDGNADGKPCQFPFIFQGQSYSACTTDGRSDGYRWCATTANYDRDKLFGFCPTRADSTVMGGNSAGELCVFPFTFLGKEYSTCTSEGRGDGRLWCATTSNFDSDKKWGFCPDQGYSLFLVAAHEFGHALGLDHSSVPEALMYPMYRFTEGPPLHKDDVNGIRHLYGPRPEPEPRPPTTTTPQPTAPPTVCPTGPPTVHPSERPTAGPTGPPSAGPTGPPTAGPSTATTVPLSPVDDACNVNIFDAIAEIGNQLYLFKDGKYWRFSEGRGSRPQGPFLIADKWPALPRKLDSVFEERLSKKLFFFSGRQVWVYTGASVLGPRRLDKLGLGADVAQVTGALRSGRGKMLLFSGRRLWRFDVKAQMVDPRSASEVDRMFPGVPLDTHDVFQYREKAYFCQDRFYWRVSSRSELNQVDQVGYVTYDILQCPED
How it was run: (§1)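 Pro-MMPs were activated with APMA: MMP-1 2 mM for 2 h, MMP-2 2 mM for 1 h, MMP-9 1 mM for 1 h, all at 37 °C. Final enzyme: MMP-1 2.0 nM, MMP-2 0.56 nM, MMP-9 1.3 nM. Enzyme was preincubated with inhibitor for 3 h at 25 °C in Tris 50 mM pH 7.5, NaCl 150 mM, CaCl2 10 mM, Brij-35 0.05%, DMSO 1%. Substrate final 2 µM. Fluorescence (ex 325/em 400 nm) read every 15 s for 20 min. Duplicates; IC50 from vi/vo = 1/(1+[I]/IC50).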

[5] = target: 72 kDa type IV collagenase (Homo sapiens, UniProt P08253); assay: Inhibition of recombinant human MMP-2 using Mca-Lys-Pro-Leu-Gly-Leu-Dap(Dnp)-Ala-Arg-NH2 as substrate after 3 hrs by fluorometric assay; how it was run: as §1
72 kDa type IV collagenase, sequence (P08253 whole entry): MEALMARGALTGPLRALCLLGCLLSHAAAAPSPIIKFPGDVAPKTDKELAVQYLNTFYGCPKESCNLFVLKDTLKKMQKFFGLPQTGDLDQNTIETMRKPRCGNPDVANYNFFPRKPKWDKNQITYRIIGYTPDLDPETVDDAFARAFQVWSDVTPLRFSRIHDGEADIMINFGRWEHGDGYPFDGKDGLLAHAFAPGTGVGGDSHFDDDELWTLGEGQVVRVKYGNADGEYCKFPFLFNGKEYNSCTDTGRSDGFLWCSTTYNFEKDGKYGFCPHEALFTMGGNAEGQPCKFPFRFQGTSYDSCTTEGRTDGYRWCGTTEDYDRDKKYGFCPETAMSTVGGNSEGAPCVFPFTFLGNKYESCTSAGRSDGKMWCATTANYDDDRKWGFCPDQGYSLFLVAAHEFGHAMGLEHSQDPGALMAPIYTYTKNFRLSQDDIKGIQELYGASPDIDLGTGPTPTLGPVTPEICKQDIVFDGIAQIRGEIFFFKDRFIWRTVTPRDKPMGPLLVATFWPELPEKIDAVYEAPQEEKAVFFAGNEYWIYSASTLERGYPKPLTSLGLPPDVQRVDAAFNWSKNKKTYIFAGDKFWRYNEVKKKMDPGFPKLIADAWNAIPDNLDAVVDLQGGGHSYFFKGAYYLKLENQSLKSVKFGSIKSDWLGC

[6] = target: T3, Interstitial collagenase (Homo sapiens, UniProt P03956); assay: Inhibition of human MMP-1 using Mca-Lys-Pro-Leu-Gly-Leu-Dap(Dnp)-Ala-Arg-NH2 as substrate after 3 hrs by fluorometric assay; how it was run: as §1
T3 sequence (P03956 whole entry): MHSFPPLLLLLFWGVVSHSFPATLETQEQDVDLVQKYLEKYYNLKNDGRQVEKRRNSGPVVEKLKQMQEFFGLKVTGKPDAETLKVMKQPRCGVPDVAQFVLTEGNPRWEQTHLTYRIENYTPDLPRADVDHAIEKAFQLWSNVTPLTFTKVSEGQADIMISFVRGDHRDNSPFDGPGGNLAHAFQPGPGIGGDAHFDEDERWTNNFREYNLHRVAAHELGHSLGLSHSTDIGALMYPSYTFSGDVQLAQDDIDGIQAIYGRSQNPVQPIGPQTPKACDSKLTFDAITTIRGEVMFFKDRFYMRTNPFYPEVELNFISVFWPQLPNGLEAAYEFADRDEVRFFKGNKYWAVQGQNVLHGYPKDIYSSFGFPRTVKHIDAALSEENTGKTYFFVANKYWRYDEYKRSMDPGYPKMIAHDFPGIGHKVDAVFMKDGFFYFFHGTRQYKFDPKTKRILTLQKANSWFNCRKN

[7] = target: T1, Disintegrin and metalloproteinase domain-containing protein 10; assay: Inhibition of ADAM-10 in human KM-H2 cells assessed as reduction in pervanadate-induced soluble ULBP3 shedding after 24 hrs by ELISA; assay type: cell-based
How it was run: (§2)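 Supernatants collected before and after 24 h inhibitor exposure, 10 to 0.1 µM. 100 µM sodium orthovanadate was activated to pervanadate with 100 µM H2O2 and added for 40 min before harvest. Soluble ULBP3 or ALCAM measured by ELISA.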

[8] = target: T1, Disintegrin and metalloproteinase domain-containing protein 10; assay: Inhibition of ADAM-10 in human KM-H2 cells assessed as reduction in pervanadate-induced soluble MICB shedding after 24 hrs by ELISA; assay type: cell-based
How it was run: (§3)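 Supernatants taken from HL cultures before and after 24 h inhibitor exposure, 10 to 0.1 µM. 100 µM sodium orthovanadate was activated to pervanadate with 100 µM H2O2 and added for 40 min before harvest. Soluble MIC-B measured by ELISA against a MIC-B/Fc chimera standard curve. The DMSO+pervanadate supernatant was set as 100% shedding. Triplicate wells, 3 independent experiments.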

[9] = target: T2, Disintegrin and metalloproteinase domain-containing protein 17; assay: Inhibition of ADAM-17 in human KM-H2 cells assessed as reduction in pervanadate-induced soluble ALCAM shedding after 24 hrs by ELISA; assay type: cell-based; how it was run: as §2
[10] = target: T1, Disintegrin and metalloproteinase domain-containing protein 10; assay: Inhibition of ADAM-10 in human L428 cells assessed as reduction in pervanadate-induced soluble ULBP3 shedding after 24 hrs by ELISA; assay type: cell-based, L-428; how it was run: as §2
[11] = target: T1, Disintegrin and metalloproteinase domain-containing protein 10; assay: Inhibition of ADAM-10 in human L428 cells assessed as reduction in pervanadate-induced soluble MICB shedding after 24 hrs by ELISA; assay type: cell-based, L-428; how it was run: as §3
[12] = target: T2, Disintegrin and metalloproteinase domain-containing protein 17; assay: Inhibition of ADAM-17 in human L428 cells assessed as reduction in pervanadate-induced soluble ALCAM shedding after 24 hrs by ELISA; assay type: cell-based, L-428; how it was run: as §2
[13] = target: T1, Disintegrin and metalloproteinase domain-containing protein 10; assay: Inhibition of ADAM-10 in human L540 cells assessed as reduction in pervanadate-induced soluble ULBP3 shedding after 24 hrs by ELISA; assay type: cell-based, L-540; how it was run: as §2
[14] = target: T1, Disintegrin and metalloproteinase domain-containing protein 10; assay: Inhibition of ADAM-10 in human L540 cells assessed as reduction in pervanadate-induced soluble MICB shedding after 24 hrs by ELISA; assay type: cell-based, L-540; how it was run: as §3
[15] = Cytotoxicity against human KM-H2 cells assessed as cell viability at 10 uM after 72 to 96 hrs by JC-1 staining-based fluorescence assay; settings: read-out: Activity
How it was run: (§4)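 HL cell lines from DSMZ exposed to inhibitor at 10 µM for 72 and 96 h. Viability read as mitochondrial potential by staining with the dual-emission fluorescent probe JC-1.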

[16] = Cytotoxicity against human L428 cells assessed as cell viability at 10 uM after 72 to 96 hrs by JC-1 staining-based fluorescence assay; set-up: species or system L-428; settings: read-out: Activity; how it was run: as §4
[17] = Cytotoxicity against human L540 cells assessed as cell viability at 10 uM after 72 to 96 hrs by JC-1 staining-based fluorescence assay; set-up: species or system L-540; settings: read-out: Activity; how it was run: as §4

Structure (SMILES) | IC50 [1] [µM] | IC50 [2] [µM] | IC50 [3] [µM] | IC50 [4] [µM] | IC50 [5] [µM] | IC50 [6] [µM] | IC50 [7] [µM] | IC50 [8] [µM] | IC50 [9] [µM] | IC50 [10] [µM] | IC50 [11] [µM] | IC50 [12] [µM] | IC50 [13] [µM] | IC50 [14] [µM] | viability at 10 µM [15] [%] | viability at 10 µM [16] [%] | viability at 10 µM [17] [%]
CNC(=O)[C@@H](NC(=O)[C@H](CCCc1ccccc1)[C@H](C)N(O)C=O)C(C)(C)C | 0.088 | 0.027 | 0.86 | 0.0051 | 0.0021 | 0.125 | 10 | 12 | 10 | 15 | 12 | 10 | 10 | 12 |  |  | 
O=C(NCCC[C@@H](NS(=O)(=O)c1ccc(OCc2cc(Br)cc(Br)c2)cc1)C(=O)NO)OCc1ccccc1 |  |  |  |  |  |  | 15 | 15 | 0.5 | 10 | 15 | 0.1 | 12 | 15 | > 96 | > 96 | > 96
Cc1cc(C#N)ccc1N1CCN(S(=O)(=O)N[C@H](CCCNC(=O)OCc2ccccc2)C(=O)NO)CC1 | 50 | 0.0092 | 0.09 | 4.5 | 0.37 | > 200 | 10 | 7 | 1 | 10 | 7 | 1 | 10 | 12 | > 96 | > 96 | > 96
Cc1cc(C#N)ccc1N1CCN(S(=O)(=O)N2CSC[C@@H]2C(=O)NO)CC1 | 100 | 0.04 | 1.5 | 24 | 5.4 | 346 | 7 | 5 | 10 | 5 | 5 | 12 | 7 | 7 | > 96 | > 96 | > 96
